OX1R antag-1: antagonists of human orexin 1 receptor (OX1R). inhibition, % at 6.6 µM. AID 485270, 2010. OX1R-expressing cells, FRET antagonist read-out. actives 1.8% (n = 330,000). Orexin/Hypocretin receptor type 1 (Homo sapiens), O43613; in the data active means inhibition mostly above about 38%, no sharp cut-off; inactive means mostly below about 40%;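 further: 0% = agonist challenge alone and 100% = reference antagonist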
TAAR1 antagonist: human TAAR1 antagonists, primary screen, Fluo-8 calcium fluorescence, CHO RD-HGA16 cells | antagonist | inhibition, % at 3 µM | actives 1.5% (n = 360,000) | AID 624466, 2012;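 active means inhibition above a per-plate cutoff, the mean inhibition of test compounds on that plate plus 3 SD, cut at about 49% in these data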;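 further: 0% = DMSO plus EC80 beta-PEA response and 100% = DMSO alone without agonist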
Target sequence (Q96RJ0 whole entry, looked up): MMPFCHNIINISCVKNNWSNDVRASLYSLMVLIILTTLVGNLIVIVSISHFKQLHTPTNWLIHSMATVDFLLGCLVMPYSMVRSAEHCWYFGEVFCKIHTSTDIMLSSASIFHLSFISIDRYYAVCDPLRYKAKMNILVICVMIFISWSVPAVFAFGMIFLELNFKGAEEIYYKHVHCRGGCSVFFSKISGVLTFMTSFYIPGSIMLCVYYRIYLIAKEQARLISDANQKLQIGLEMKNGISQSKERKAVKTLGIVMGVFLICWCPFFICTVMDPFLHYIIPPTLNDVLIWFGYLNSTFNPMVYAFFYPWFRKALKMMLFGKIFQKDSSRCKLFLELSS
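System: CHO RD-HGA16 cells bearing hTAAR1. Reagent: EC80 β-phenethylamine stimulus. Schedule: seeding 17-24 h prior, 75-min 37 °C, 30-min RT dye loading. Signal: Fluo-8 intracellular calcium dye fluorescence, real-time kinetic reads. Read-out: % inhibition from peak post-agonist over basal fluorescence ratio. Benchmarks: vehicle wells and EC80 agonist wells. Replicates: n of 1.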
CHO parental Ca: ATP-evoked calcium signal inhibitors, parental CHO, primary screen, counter-screen for OX1R antagonist project, cell-based, fluorescence, Fluo-8 calcium dye. parental CHO-K1, ATP-induced calcium, Fluo-8 fluorescence. actives 0.63% (n = 330,000). inhibition, % at 5.6 µM;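 active means inhibition above that plate's mean sample inhibition plus 3 SD, cut at about 26% in these data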;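 further: 0% = ATP-challenged DMSO wells and 100% = DMSO wells without ATP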
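Measured by: calcium-sensitive Fluo-8 fluorescence / Test system: CHO parental line / Controls: ATP-challenged DMSO wells low, unchallenged DMSO wells high / Measure: % inhibition / Compound: single nominal dose of 5.6 µM per compound / Replicates: single well per compound, no replicates / Reagent: ATP as calcium-mobilizing challenge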
NTR1 agonist: agonists of human NTR1, primary screen, imaging, U2OS cells, beta-arrestin-GFP, high content. NTR1-U2OS beta-arrestin-GFP spot imaging, agonist mode. activation, % at 20 µM. actives 0.17% (n = 330,000);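 active means activation at or above 40% of the spot to cytoplasm intensity ratio, with at least 20 cells analyzed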;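 further: 0% = DMSO without peptide and 100% = 100 nM NTR1 peptide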
TAAR1 agonist: human TAAR1 agonists, primary screen, Fluo-8 calcium fluorescence, CHO RD-HGA16 cells; Trace amine-associated receptor 1 (Homo sapiens), Q96RJ0; vehicle wells 0%, saturating PEA agonist 100%; activation, % at 3 µM; actives 0.99% (n = 360,000);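 active means activation above the mean activation of all test compounds in the run plus 3 SD, cut at about 38% in these data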
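System: CHO-derived RD-HGA16 cells with stable Gα16 and human TAAR1 / Times: 17-24 h plating, Fluo-8 75 min 37 °C, 30 min RT / Technique: calcium-sensitive Fluo-8 signal, excitation 470-495, emission 515-575 nm / Measure: % activation relative to PEA EC100 response / Benchmarks: DMSO and PEA EC100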
OX1R antag-2: OX1R (HCRTR1) antagonists, primary screen, fluorescence, CHO/OX1R cells, Fluo-8 calcium, orexin A; Orexin/Hypocretin receptor type 1 (Homo sapiens), O43613; Fluo-8 calcium fluorescence; inhibition, % at 5 µM; actives 0.43% (n = 330,000); AID 434989, 2010;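 active means inhibition above its plate's threshold, mean inhibition of all tested compounds on the plate plus 3 SD, cut at about 37% in these data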;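 further: 0% = orexin A challenge wells and 100% = SB-334867-A antagonist wells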
OX1R Fluo8 conf: OX1R (HCRTR1) antagonists, confirmation, fluorescence, CHO/OX1R cells, Fluo-8 calcium, orexin A; inhibition, % at 5 µM; orexin A calcium Fluo-8 fluorescence; actives 38% (n = 1,100); shares compounds with OX1R antag-2; in the data active means inhibition above about 29%;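 further: 0% = agonist challenge alone and 100% = reference antagonist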
CHO Ca triplic: ATP-evoked calcium inhibition in parental CHO, counter-screen for OX1R antagonist project, cell-based, fluorescence, CHO-K1, triplicate; shares compounds with OX1R antag-2; ATP-induced calcium, Fluo-8 fluorescence; inhibition, % at 5.6 µM; actives 9.3% (n = 1,100); AID 492965, 2010;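 active means inhibition above a per-plate limit, the mean inhibition of that plate's test compounds plus 3 SD, cut at about 25% in these data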;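 further: 0% = ATP challenge with DMSO and 100% = DMSO without ATP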
OX1R HTRF confirm: OX1R (HCRTR1) antagonists, confirmation, cell-based, HTRF. inhibition, % at 6.6 µM. AID 492964, 2010. shares compounds with OX1R antag-1. OX1R-expressing cells, HTRF antagonist assay. actives 49% (n = 1,800); in the data active means inhibition above about 55%;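 further: CHO cells expressing OX1R stimulated with orexin A at about EC80; 0% = agonist challenge alone and 100% = reference antagonist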
CHO-K1 HTRF: signal inhibition in parental CHO-K1 cells, counter-screen for OX1R antagonist project, cell-based, HTRF | inhibition, % at 6.6 µM | shares compounds with OX1R antag-1 | AID 493232, 2011 | actives 48% (n = 1,800) | HTRF counterscreen; in the data active means inhibition above about 17%;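 further: 0% = agonist challenge with vehicle and 100% = vehicle alone without agonist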
Active calls of the source: *; nt = not tested or not shown. Compounds with a hit are over-represented: about 4% of the library has one in this group of screens.

SMILES	OX1R antag-1	TAAR1 antagonist	CHO parental Ca	NTR1 agonist	TAAR1 agonist	OX1R antag-2	OX1R Fluo8 conf	CHO Ca triplic	OX1R HTRF confirm	CHO-K1 HTRF
O=C(COc1ccccc1F)Nc1cc(S(=O)(=O)Nc2cccc(Cl)c2)ccc1O	40*	8	-22	-2	1	75*	42*	-13	61*	9
CC(=Nc1ccccc1O)c1sc2ccccc2c1O	30	44	24	1	30	34	11	0	nt	nt
CN(C)S(=O)(=O)N1CCCC(C(=O)c2ccc(-c3ccccc3)c(F)c2)C1 (stereo not drawn)	27	12	5	12	4	30	-3	-3	nt	nt
Nc1nc2ccc(-c3nc4ccccc4o3)cc2s1	97*	3	-12	-1	5	72*	32*	-4	89*	5
COc1ccc(/C=N/Nc2snc(SC)c2C#N)cc1OC	109*	4	-17	6	26	74*	53*	-2	96*	17*
O=C(Nc1ccc2c(c1)N(S(=O)(=O)c1cccs1)CCC2)c1c(F)cccc1F	69*	-41	-3	2	2	20	37*	1	66*	3
COc1ccccc1NC(=O)Nc1ccc(-n2ccc(C(F)(F)F)n2)cc1	7	-22	-3	5	3	34	5	4	nt	nt
O=[N+]([O-])c1cccc(COc2ccc(CO)cc2)c1	nt	0	nt	nt	0	nt	nt	nt	nt	nt
COc1cccc2c1C(=O)c1c(O)c3c(c(O)c1C2=O)CC(O)(C(C)=O)CC3OC1CC(N(C)C)C(O)C(C)O1 (stereo not drawn)	nt	5	nt	nt	4	nt	nt	nt	nt	nt
CN(CCN(C)C(C)(C)C)C(=O)C(c1ccccc1)c1ccccc1	12	-12	-16	2	0	-11	nt	nt	nt	nt
N#CCC(=O)Nc1ccc(C(=O)Nc2ccc3c(c2)OCO3)cc1	67*	-3	-12	0	7	67*	16	3	31	4
NNC(=O)c1nc[nH]c1C(=O)Nc1ccccc1	51*	-16	-21	0	3	25	8	17	23	3
COc1cc(-c2cc(NC(C)=O)c3ncc(-c4cc(OC)c(OC)c(OC)c4)n3c2)cc(OC)c1OC	nt	26	nt	nt	7	nt	nt	nt	nt	nt
COc1ccc(OC)c(S(=O)(=O)Nc2ccc(Oc3ccccc3)cc2)c1	10	27	13	6	27	45	9	9	nt	nt
COc1cccc(C(=O)Nc2ccc(-c3nnc(-c4ccco4)o3)cc2)c1	77*	47	-24	2	13	33	34*	-6	71*	20*
N#CCC(=O)Nc1ccc(C(=O)Nc2cccnc2)cc1	91*	-13	-2	0	1	32	3	13	23	-3
Cc1nn(-c2ccccc2)c(C)c1NC(=O)COC(=O)CCOc1ccccc1	7	-8	-7	1	6	-31	nt	nt	nt	nt
CCn1c(SCC(=O)Nc2nc(-c3ccccc3)cs2)nnc1-c1ccccc1	62*	26	-14	3	5	54*	15	2	72*	0
CCSc1nnc(NC(=O)c2ccc3ccccc3n2)s1	94*	-6	-1	4	0	79*	43*	-2	92*	7
Cc1cc(C)c(C#N)c(SCc2nnc(-c3ccccc3[N+](=O)[O-])o2)n1	16	9	0	5	25	-13	nt	nt	nt	nt
CC1CC(C)CN(C(=O)CNC(=O)c2sc3ccccc3c2Cl)C1 (stereo not drawn)	70*	-3	-26	6	0	55*	27	-11	83*	8
COc1ccc(N(CC(=O)NC(C)c2ccccc2)S(=O)(=O)c2c(C)noc2C)cc1 (stereo not drawn)	67*	-10	-23	2	-2	44	18	-10	66*	-3
Cc1ccc2nc(SCC(=O)c3c(C)[nH]c4ccccc34)[nH]c2c1	89*	28	-11	1	9	32	29*	-5	78*	-1
O=C(CCCN1C(=O)/C(=C\c2ccco2)SC1=S)Nc1ccc2ccccc2c1	85*	3	-9	1	2	45*	42*	-17	89*	7
CCOc1ccccc1NC(=O)c1ccccc1-c1nc(-c2ccccc2OC)no1	87*	66*	9	2	11	45*	11	-12	55	6
SMILES	OX1R antag-1	TAAR1 antagonist	CHO parental Ca	NTR1 agonist	TAAR1 agonist	OX1R antag-2	OX1R Fluo8 conf	CHO Ca triplic	OX1R HTRF confirm	CHO-K1 HTRF
COc1cccc(-c2cc3nc(-c4ccccc4)cc(N4CCC5(CC4)OCCO5)n3n2)c1	43*	33	-13	3	-1	46*	18	-2	53	10
CCCCCNC(=O)C(C#N)c1nc2ccccc2nc1N1CCCC1 (stereo not drawn)	22	nt	-15	2	nt	-20	nt	nt	nt	nt
COC(=O)c1ccc(CSc2nc3ccccc3c(=O)n2CC(C)C)o1	16	18	-33	2	14	-22	nt	nt	nt	nt
COc1ccc(CCNC(=O)COc2ccc(-c3ccc(C)cc3)cc2)cc1OC	66*	25	-14	3	-1	70*	24	-2	76*	9
O=C(COc1ccc(Cl)cc1)NCCCNC(=O)c1ccncc1	1	-7	1	0	3	-4	nt	nt	nt	nt
Cc1cc(Cl)ccc1OCCCC(=O)NCCN1C(=O)S/C(=C\c2cccnc2)C1=O	114*	9	-25	1	8	94*	94*	-6	91*	10
CC(=O)Nc1nnc(CCS(=O)(=O)c2ccc(C)cc2)s1	0	-14	0	0	0	-13	nt	nt	nt	nt

High-throughput results from PubChem.
